In ChEMBL document CHEMBL5329223, “Newly synthesized 6-substituted piperazine/phenyl-9-cyclopentyl containing purine nucleobase analogs act as potent anticancer agents and induce apoptosis via inhibiting Src in hepatocellular carcinoma cells” (RSC Med Chem, 2023):
pIC50: −log10 of the molar value. The source made the active and inactive calls. The calls are words filed in the database; no cut-off is given here.

Tests used:
[1] = tested on: Huh-7; assay: Cytotoxicity against human Huh-7 cells assessed as cell growth inhibition incubated for 72 hrs by SRB assay; type: functional, cell-based; conditions: Huh-7, 72 h
Summary of the method: (§1)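 Cells seeded at 1000–3000 per well, treated after 24 h with 2.5–40 μM (40, 20, 10, 5, 2.5 μM) for 72 h, in duplicate or triplicate; DMSO negative control. Fixed with 10% TCA 1 h at 4 °C, stained with 0.4% SRB in 1% acetic acid, dye solubilized in 10 mM TBS, A515 read; OD normalized to DMSO control, IC50 from growth-inhibition curves.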

[2] = tested on: HCT-116; assay: Cytotoxicity against human HCT-116 cells assessed as cell growth inhibition incubated for 72 hrs by SRB assay; type: functional, cell-based; conditions: HCT-116, 72 h; summary of the method: as §1
[3] = tested on: MCF7; assay: Cytotoxicity against human MCF7 cells assessed as cell growth inhibition incubated for 72 hrs by SRB assay; type: functional, cell-based; conditions: MCF7, 72 h; summary of the method: as §1
[4] = tested on: HepG2; assay: Cytotoxicity against human HepG2 cells assessed as cell growth inhibition incubated for 72 hrs by SRB assay; type: functional, cell-based; conditions: HepG2, 72 h; summary of the method: as §1
[5] = tested on: Hep 3B2; assay: Cytotoxicity against human Hep3B cells assessed as cell growth inhibition incubated for 72 hrs by SRB assay; type: functional, cell-based; summary of the method: as §1
[6] = tested on: PLC; assay: Cytotoxicity against human PLC cells assessed as cell growth inhibition incubated for 72 hrs by SRB assay; type: functional, cell-based; summary of the method: as §1
[7] = tested on: Mahlavu; assay: Cytotoxicity against human Mahlavu cells assessed as cell growth inhibition incubated for 72 hrs by SRB assay; type: functional, cell-based; summary of the method: as §1
[8] = Cytotoxicity against human FOCUS cells assessed as cell growth inhibition incubated for 72 hrs by SRB assay; type: functional, cell-based; summary of the method: as §1
[9] = tested on: SNU-475; assay: Cytotoxicity against human SNU-475 cells assessed as cell growth inhibition incubated for 72 hrs by SRB assay; type: functional, cell-based; conditions: SNU-475, 72 h; summary of the method: as §1
[10] = tested on: SNU-182; assay: Cytotoxicity against human SNU-182 cells assessed as cell growth inhibition incubated for 72 hrs by SRB assay; type: functional, cell-based; conditions: for pIC50: SNU-182, 72 h; summary of the method: as §1
[11] = tested on: SNU-387; assay: Cytotoxicity against human SNU-387 cells assessed as cell growth inhibition incubated for 72 hrs by SRB assay; type: functional, cell-based; conditions: SNU-387, 72 h; summary of the method: as §1
[12] = tested on: SNU-398; assay: Cytotoxicity against human SNU-398 cells assessed as cell growth inhibition incubated for 72 hrs by SRB assay; type: functional, cell-based; conditions: SNU-398, 72 h; summary of the method: as §1
[13] = tested on: SNU-423; assay: Cytotoxicity against human SNU-423 cells assessed as cell growth inhibition incubated for 72 hrs by SRB assay; type: functional, cell-based; conditions: SNU-423, 72 h; summary of the method: as §1
[14] = tested on: SNU-449; assay: Cytotoxicity against human SNU-449 cells assessed as cell growth inhibition incubated for 72 hrs by SRB assay; type: functional, cell-based; conditions: SNU-449, 72 h; summary of the method: as §1
[15] = tested on: Huh-7; assay: Cytotoxicity against human Huh-7 cells assessed as cell growth inhibition at 0.625 to 5 uM measured upto 72 hrs by RT-CES analysis; type: functional, cell-based; conditions: dose 0.625-5 µM
Summary of the method: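 Huh7 cells, 2000 per well, treated 24 h after seeding alongside DMSO control; cell index from impedance recorded every 30 min; plots for each concentration normalized to DMSO-treated cells.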

[16] = tested on: Huh-7; assay: Induction of morphological changes in human Huh-7 cells assessed as horseshoe-like condensed nuclei at 5 uM incubated for 72 hrs by Hoechst 33258 dye based microscopy; type: functional, cell-based
Summary of the method: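 Huh7 cells on coverslips (50 000 per well) given 5 μM or DMSO 24 h after seeding for 72 h; permeabilized with ice-cold methanol 10 min, Hoechst 33258 stain 5 min in the dark, imaged by fluorescence microscopy with 40× objective.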

[17] = tested on: Huh-7; assay: Induction of cell cycle arrest in human Huh-7 cells assessed as increase in accumulation of cells at subG1 phase at 5 uM incubated for 72 hrs by PI staining based flow cytometry; type: functional
Summary of the method: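 Huh7 and Mahlavu cells serum-starved 24 h to synchronize, then given 5 μM or DMSO in fresh growth medium for 72 h. Trypsinized, fixed in ice-cold 70% ethanol at least 3 h at −20 °C, PI-stained with a cell cycle kit, analyzed by flow cytometry for SubG1.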

[18] = tested on: Huh-7; assay: Induction of apoptosis in human Huh-7 cells assessed as increase in PARP-1 cleavage at 5 uM incubated for 72 hrs by Western blot analysis; type: functional, cell-based
Summary of the method: (§2)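 Huh7 cells (300 000 per dish) treated 24 h after seeding with 5 μM or DMSO for 72 h. Immunoblot for PARP-1, phospho-Src Tyr416, Src, Rb, phospho-Rb Ser807/811, Cdk2; calnexin and actin as loading controls.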

[19] = tested on: Huh-7; assay: Upregulation of intracellular ATP level in human Huh-7 cells at 5 uM incubated for 72 hrs by Kinase Glo assay; type: functional, cell-based
Summary of the method: (§3)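 Huh7 and Mahlavu cells grown 24 h, then treated with 5 μM for 72 h. Lysates protein-normalized by Bradford; ATP read by Kinase-Glo Plus luminescence per kit protocol. Staurosporine positive control, DMSO negative control.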

[20] = tested on: Mahlavu; assay: Upregulation of intracellular ATP level in human Mahlavu cells at 5 uM incubated for 72 hrs by Kinase Glo assay; type: functional, cell-based; summary of the method: as §3
[21] = target: Proto-oncogene tyrosine-protein kinase Src (Homo sapiens) (UniProt P12931); assay: Inhibition of Src activation in human Huh-7 cells assessed as decrease in phosphorylated Src level at 5 uM incubated for 72 hrs by Western blot analysis; type: cell-based; summary of the method: as §2
Chain of Proto-oncogene tyrosine-protein kinase Src (Homo sapiens) (P12931 2-536 limits assumed): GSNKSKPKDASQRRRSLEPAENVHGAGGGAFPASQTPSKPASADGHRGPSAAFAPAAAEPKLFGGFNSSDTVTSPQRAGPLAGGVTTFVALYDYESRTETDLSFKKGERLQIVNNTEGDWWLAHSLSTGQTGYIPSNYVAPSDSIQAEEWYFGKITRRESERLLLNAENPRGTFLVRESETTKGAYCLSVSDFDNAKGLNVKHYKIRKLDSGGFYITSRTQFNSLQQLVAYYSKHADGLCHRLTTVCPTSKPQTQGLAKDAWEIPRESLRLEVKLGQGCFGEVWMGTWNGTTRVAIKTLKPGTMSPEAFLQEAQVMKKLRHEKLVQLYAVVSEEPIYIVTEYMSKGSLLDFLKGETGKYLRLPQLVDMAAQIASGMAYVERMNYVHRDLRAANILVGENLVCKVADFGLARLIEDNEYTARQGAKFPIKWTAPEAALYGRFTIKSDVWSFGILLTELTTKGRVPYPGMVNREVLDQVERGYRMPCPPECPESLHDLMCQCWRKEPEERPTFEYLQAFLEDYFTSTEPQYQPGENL

SMILES	pIC50 [1]	pIC50 [2]	pIC50 [3]	pIC50 [4]	pIC50 [5]	pIC50 [6]	pIC50 [7]	pIC50 [8]	pIC50 [9]	pIC50 [10]	pIC50 [11]	pIC50 [12]	pIC50 [13]	pIC50 [14]	also measured
Fc1ccc(N2CCN(c3ncnc4c3ncn4C3CCCC3)CC2)cc1	5.82	5.80	5.04	6.30	5.37	5.22	5.15	5.82	5.15	4.39	4.59	6.00	4.80	5.48	growth inhibition (GI) [15]: Active; Activity [16]: Active; Activity [17]: Active; Activity [18]: Active; Activity [19]: inactive; Activity [20]: inactive
CC(C)c1ccc(S(=O)(=O)N2CCN(c3ncnc4c3ncn4C3CCCC3)CC2)cc1	4.83	4.94	4.76												
Clc1ccc(N2CCN(c3ncnc4c3ncn4C3CCCC3)CC2)cc1	7.00	6.22	5.39	8.00	6.40	4.71	5.40	5.70	4.91	4.91	5.70	5.74	5.40	5.16	growth inhibition (GI) [15]: Active; Activity [16]: Active; Activity [17]: Active; inhibition [21]: Active; Activity [19]: inactive; Activity [20]: inactive
COc1ccc(S(=O)(=O)N2CCN(c3ncnc4c3ncn4C3CCCC3)CC2)cc1	5.15	4.98	5.07	5.57	4.14	4.07	5.05	5.00	4.24		4.80	5.16	5.17	4.70	growth inhibition (GI) [10]: inactive
c1ccc(-c2ncnc3c2ncn3C2CCCC2)cc1	4.89	4.86	4.80												
Cc1ccc(S(=O)(=O)N2CCN(c3ncnc4c3ncn4C3CCCC3)CC2)cc1	4.31	3.71	3.77												
Nc1nc(Cl)nc2c1ncn2[C@H]1C[C@H](O)[C@@H](CO)O1 [CLADRIBINE]	6.22	> 7.00		6.40	7.00	5.04	> 7.00	> 7.00	5.60	4.63	5.15	> 7.00	5.17	4.43	
Cc1ccc(-c2ncnc3c2ncn3C2CCCC2)cc1	4.62	4.65	4.75												
CC(C)(C)c1ccc(-c2ncnc3c2ncn3C2CCCC2)cc1	5.20	5.18	4.90	5.57	5.17	5.47	5.40	5.70	4.91	4.91	5.70	5.74	5.40	5.16	
FC(F)(F)Oc1ccc(-c2ncnc3c2ncn3C2CCCC2)cc1	4.82	4.58	4.62												
O=S(=O)(c1ccc(Br)cc1)N1CCN(c2ncnc3c2ncn3C2CCCC2)CC1	5.10	5.08	5.19	5.20	5.37	5.04	4.69	4.80	5.05	4.22	4.80	5.40	4.98	5.07	
COc1ccc(-c2ncnc3c2ncn3C2CCCC2)cc1	4.97	4.41	4.71												
O=S(=O)(c1ccc(Cl)cc1)N1CCN(c2ncnc3c2ncn3C2CCCC2)CC1	4.46	4.35	4.98												
